Published values pooled from the literature.
Protocols differ between the studies behind these lines.
Target: Serine/threonine-protein kinase 26 (STK26, Homo sapiens, UniProt Q9P289)

| SMILES | observed | technique | concentration | remaining binding [%] |
| --- | --- | --- | --- | --- |
| COc1cnc(Nc2cccc(S(N)(=O)=O)c2)nc1N1CCN(c2ccccc2)C(=O)C1 | binding | competition with immobilised ligand | 1 µM | 83 |
| c1cncc(-c2cccc(Nc3nccc(NC4CCCCC4)n3)c2)c1 | binding | competition with immobilised ligand | 10 µM | 83 |
| CN1CCN(c2ccc(Nc3nccc(-c4ccccc4)n3)cc2C(F)(F)F)CC1 | binding | – | 10 µM | 81 |
| O=C(Nc1c[nH]nc1C(=O)NC1CCNCC1)c1cc(F)cc(F)c1 | binding | competition with immobilised ligand | 1 µM | 68 |
| O=C(c1ccc(Nc2ncc(Cl)c(-c3cc4ccccc4s3)n2)cc1)N1CCC(N2CCCC2)CC1 | binding | competition with immobilised ligand | 1 µM | 66 |
| CS(=O)(=O)N1CCCC(NC(=O)[C@H](CCC2CCCCC2)NC(=O)c2ccc(CNC(=O)c3cnc4ccccn34)cc2)C1 (some centres unmarked) | cell-free assay | competition with immobilised ligand | 0.1 µM | 100 |
| C[C@@H](c1ccc(-n2cnc3c(N)ncnc32)cc1)N1CCc2nn(C)c(Cc3ccccc3)c2C1=O | binding | competition with immobilised ligand | 0.1 µM | 88 |
| CCN1CCN(Cc2ccc(C(=O)Nc3ccc(C)c(Oc4ccc5c(c4)CC(=O)N5)c3)cc2C(F)(F)F)CC1 | binding | competition with immobilised ligand | 1 µM | 100 |
| CN([C@@H]1CCc2c(CC(=O)O)c3ccccc3n2C1)S(=O)(=O)c1ccc(F)cc1 | cell-free assay | competition with immobilised ligand | 1 µM | 79 |
| O=C(c1ccc(Nc2nccc(-c3cc4ccccc4s3)n2)cc1)N1CCC(N2CCCC2)CC1 | binding | competition with immobilised ligand | 1 µM | 99 |
| CCC(=O)N[C@@H]1CC[C@H](C(=O)N(C)c2ccc(-c3nc4ccccc4o3)cc2)C1 | cell-free assay | competition with immobilised ligand | 1 µM | 77 |
| O=C(NCCCN1CCOCC1)c1ccc(Nc2ncc(Cl)c(-c3ccc(Cl)s3)n2)cc1 | binding | competition with immobilised ligand | 1 µM | 16 |
| CN([C@@H]1CCc2c(CC(=O)O)c3cc(S(C)(=O)=O)ccc3n2C1)S(=O)(=O)c1ccc(F)cc1 | cell-free assay | competition with immobilised ligand | 1 µM | 77 |
| Nc1ncc2c(n1)-c1c([nH]c3ccc(C#CC4CC4)cc13)CCCC2 | binding | competition with immobilised ligand | 1 µM | 99 |
